Bioassay records deposited in PubChem by several laboratories.
PLCb3 inh: inhibitors of human phospholipase C beta3; AID 720704; Purified PLC-beta3, fluorogenic substrate, fluorescence; Q01970; actives 0.18% (n = 370,000); inhibition, % at 12.2 µM; in the data active = inhibition above about 11%;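 also: 0% = median of compound wells on plate and 100% = full blocker control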
Target sequence (Q01970 whole entry, looked up): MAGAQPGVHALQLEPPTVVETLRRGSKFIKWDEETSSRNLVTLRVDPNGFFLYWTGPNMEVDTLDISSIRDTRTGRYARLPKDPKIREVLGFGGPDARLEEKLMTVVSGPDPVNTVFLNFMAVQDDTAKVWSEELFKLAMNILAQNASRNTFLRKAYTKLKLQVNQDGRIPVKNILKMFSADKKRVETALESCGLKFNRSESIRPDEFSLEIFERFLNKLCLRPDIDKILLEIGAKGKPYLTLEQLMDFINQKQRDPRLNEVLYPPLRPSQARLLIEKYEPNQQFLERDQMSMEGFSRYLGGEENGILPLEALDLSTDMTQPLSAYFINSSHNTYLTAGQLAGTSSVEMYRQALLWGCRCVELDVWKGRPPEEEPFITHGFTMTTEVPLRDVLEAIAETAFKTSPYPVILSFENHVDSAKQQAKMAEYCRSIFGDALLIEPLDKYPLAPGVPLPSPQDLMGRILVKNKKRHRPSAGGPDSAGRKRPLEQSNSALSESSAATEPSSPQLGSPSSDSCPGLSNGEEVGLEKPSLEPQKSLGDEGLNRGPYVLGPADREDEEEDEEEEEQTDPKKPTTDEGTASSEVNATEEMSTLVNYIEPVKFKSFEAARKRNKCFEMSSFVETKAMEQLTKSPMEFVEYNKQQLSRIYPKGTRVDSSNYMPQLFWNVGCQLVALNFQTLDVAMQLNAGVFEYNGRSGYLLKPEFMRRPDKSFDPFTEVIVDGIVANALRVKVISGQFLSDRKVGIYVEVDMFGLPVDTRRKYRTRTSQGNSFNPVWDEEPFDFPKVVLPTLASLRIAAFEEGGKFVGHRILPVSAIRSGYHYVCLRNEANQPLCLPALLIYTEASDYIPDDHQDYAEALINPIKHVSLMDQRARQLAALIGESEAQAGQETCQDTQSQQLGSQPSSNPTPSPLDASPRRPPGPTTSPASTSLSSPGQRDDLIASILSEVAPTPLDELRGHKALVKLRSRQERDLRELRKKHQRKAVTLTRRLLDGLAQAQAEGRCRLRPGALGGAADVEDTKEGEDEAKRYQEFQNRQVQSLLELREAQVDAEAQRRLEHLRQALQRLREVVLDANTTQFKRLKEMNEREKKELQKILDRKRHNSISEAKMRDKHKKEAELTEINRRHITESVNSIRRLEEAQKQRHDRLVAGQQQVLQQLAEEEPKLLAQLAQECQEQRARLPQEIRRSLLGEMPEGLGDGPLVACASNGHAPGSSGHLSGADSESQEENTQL
PLC-gamma1 inh: blocks human PLC-gamma1 enzyme activity. P19174. purified PLC-gamma1, fluorogenic substrate, fluorescence. inhibition, % at 12.2 µM. actives 0.84% (n = 370,000). AID 720700; in the data active = inhibition above about 9.5%
IMP-1 inhibitor: inhibitors of Pseudomonas aeruginosa IMP-1 metallo-beta-lactamase | actives 0.45% (n = 290,000) | purified IMP-1, nitrocefin hydrolysis, epi-absorbance fluorescence | inhibition, % at 5.6 µM;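 active = inhibition above the mean plus 3 SD of all compounds in the same screening run, cut at about 4.5% in these data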;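 also: 0% = IMP-1 with DMSO and 100% = DMSO wells lacking enzyme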
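System: purified recombinant IMP-1 beta-lactamase. Medium: Zinc- and detergent-supplemented HEPES buffer, pH 7.1. Compound: one 5.6 µM dose […]. Schedule: 15 min preincubation plus 25 min reaction at 25 °C. Technique: Epi-absorbance fluorescence, 480 nm excitation, 530 nm emission.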
PvdQ acylase: P. aeruginosa PvdQ acylase inhibition; AID 488965; inhibition, % at 10 µM; purified PvdQ acylase, fluorescence plate reader; actives 0.063% (n = 340,000); in the data active = inhibition above about 30%, passing the limit was not always enough;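 also: 0% = vehicle neutral wells and 100% = reference inhibitor wells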
VIM-2 inh: blocks Pseudomonas aeruginosa VIM-2 metallo-beta-lactamase; purified VIM-2, nitrocefin hydrolysis, epi-absorbance fluorescence; inhibition, % at 5.6 µM; actives 0.89% (n = 290,000); AID 1527;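 active = inhibition above the mean of all tested compounds plus 3 SD, cutoff set per screening run, cut at about 7.5% in these data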;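 also: red hydrolysis product quenches plate fluorescence so inhibitors raise well fluorescence; 0% = enzyme with DMSO and 100% = DMSO without enzyme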
An asterisk follows results filed as active; i = inactive; . = no result shown. In the library only some 2% were active in any assay of this set; here they are far more common.

SMILES | PLCb3 inh | PLC-gamma1 inh | IMP-1 inhibitor | PvdQ acylase | VIM-2 inh
CC1=C(C(=O)Nc2ccccc2C)C(c2ccccc2)NC(=O)N1 (centres undefined) | 0.8 | 1.4 | 4.5* | -16.1 | -0.1
CCOC(=O)CC[C@H]1CC[C@]2(CCCN(S(=O)(=O)C3CCCCC3)C2)O1 | -0.1 | 2.7 | . | . | .
O=C(C[n+]1cc(-c2ccc(Cl)cc2)n2c1CCC2)N1c2ccccc2Sc2ccccc21 | 3.3 | 5.2 | -4.3 | 8.7 | -2.8
CS(=O)(=O)N1CCN(c2ccccc2NC(=S)NC(=O)c2cccs2)CC1 | -1.9 | 0.8 | -2.8 | -10.0 | -4.8
COc1ccc(NC(=O)COc2ccc(/C=N/NC(=O)c3cccnc3)cc2OC)cc1 | -14.1 | -12.6 | -5.1 | -1.7 | 1.5
Cn1c(SCC(=O)n2c3c(c4ccccc42)CCCC3)nnc1-c1ccccc1 | -0.9 | -1.1 | 1.3 | -12.9 | 8.7*
O=C(CSc1nnnn1-c1ccccc1)Nc1ccccc1 | -2.1 | 1.2 | -1.8 | 1.9 | -1.0
NC(=O)c1ncn([C@@H]2O[C@H](C(=O)N[C@H](Cc3ccccc3)C(=O)N3CCN(CC(=O)Nc4ccccn4)CC3)[C@@H](O)[C@H]2O)n1 | 1.9 | 3.4 | . | . | .
Cc1ccc(C(=O)NC2CCCCN(Cc3ccc(Cl)cc3)C2=O)c(C)c1 (centres undefined) | -4.4 | 1.3 | . | . | .
Cn1c(OCc2cccnc2)nc2c1c(=O)n(Cc1ccccc1)c(=O)n2C | -1.0 | 1.5 | -2.5 | -13.8 | 8.7*
S=c1[nH]nc(-c2ccco2)n1/N=C/c1ccc(Cl)c(Cl)c1 | -1.0 | -3.2 | -4.4 | 6.9 | -2.3
CCOc1ccc(-c2cnc3ccccc3n2)cc1 | i | i | -3.1 | 89.7* | -0.9
CCCn1c2ccccc2c2nnc(SCCN3CCOCC3)nc21 | -11.0 | -7.7 | -2.7 | -7.1 | 6.0
O=C(O)c1c(C(=O)O)c(-c2ccc(F)cc2)n2c1CCC2 | -5.0 | -2.0 | 1.4 | -4.7 | 10.6*
COc1ccc(C(=O)Nc2nnc(SCC(=O)NCc3ccco3)s2)c(OC)c1 | -17.1 | -7.6 | -1.5 | -12.4 | 11.1*
CN(C)c1ccnc2sc3c(NCC(O)CO)ncnc3c12 (centres undefined) | -38.5 | -36.7 | -1.0 | -11.4 | 8.3*
CN=C1S/C(=C/c2cc(C)n(Cc3ccccc3)c2C)C(=O)N1C | -18.4 | -14.0 | . | . | .
CCCN(CCC)CCCNC(=O)c1ccc2c(Cl)c3c(nc2c1)CCC3 | -5.3 | 4.3 | -3.4 | 7.2 | 9.6*
Cc1cc2c3c(ccc(C)c3n1)N=CN2c1ccccc1 | i | i | -0.3 | -17.4 | 8.4*
Cc1cc(Nc2cccc(F)c2)n2nc(C)nc2n1 | -3.7 | 0.4 | -3.2 | -2.5 | 3.9
Cc1cccc(C(=O)Nc2nc3ncccn3c2-c2ccc(F)c(F)c2)c1 | -255.3 | -206.5 | . | . | .
Cc1ccc(NC(=O)CN(C)C(=O)CSc2nccn2C)cc1 | 6.7 | 13.6* | . | -8.2 | .
Cc1cccc(NC(=S)N=Nc2c(O)[nH]c3ccccc23)c1 | 2.4 | 10.9* | -4.2 | -4.3 | -4.6
Cc1cc(C(=O)COC(=O)c2ccc(Br)o2)c(C)n1C | -4.8 | 1.0 | -1.8 | -6.4 | 0.9
COc1cccc(CNC(=O)Cn2c(-c3ccccc3)cc(C(C)=O)c2C)c1OC | -1.1 | -2.7 | . | . | .
SMILES | PLCb3 inh | PLC-gamma1 inh | IMP-1 inhibitor | PvdQ acylase | VIM-2 inh
Cc1ccc[n+](/C(C(=S)NCc2ccco2)=C(/[O-])c2ccccc2Cl)c1 | 1.6 | 0.2 | 5.6* | 9.7 | -3.3
N=c1c(C(=O)NC2CCCC2)cc2c(=O)n3ccccc3nc2n1Cc1ccccc1 | -301.2 | -218.0 | -0.5 | -9.2 | 7.9*
COc1cccc(CNC(=O)[C@H]2CCCN2C(=O)[C@H]2CCCN2C(=O)c2ccccc2C(F)(F)F)c1 | -0.1 | -0.1 | . | . | .
Cc1ccc(NC(=O)c2c(-c3c(F)cccc3Cl)noc2C)cc1F | -2.1 | 0.2 | 41.0* | 10.3 | 6.6
Cc1cc(C2C(=O)CC(=O)CC2c2ccccc2)on1 (centres undefined) | -18.3 | -12.8 | 7.7* | -14.8 | 3.2
O=C(c1cccc(I)c1)N1CCC(Oc2cccnc2)CC1 | -1.0 | 2.3 | . | . | .
COCCNC(=O)c1c(N)[nH]c(C(=O)c2ccc(Br)cc2)c1-c1c(OC)ccc2ccccc12 | -15.7 | -11.2 | . | . | .
O=C(/C=C(\Nc1ccc(Br)c(F)c1)c1ccccc1)c1ccccc1 | 4.2 | 4.0 | . | . | .
Cc1ccc2c(c1C)NC(C)CC2C (centres undefined) | 1.4 | -0.4 | 5.0* | -8.7 | 1.5
Cc1ccc(C)c(NC(=S)Nc2cccc3cnccc23)c1 | -9.8 | -7.0 | 0.0 | -7.3 | 10.9*
C[C@H]1COc2cccc(F)c2S(=O)(=O)N1C | -1.2 | -0.3 | . | . | .
CCOc1ccc(N2CSC(=S)N(c3ccc(OCC)cc3)C2)cc1 | -6.3 | -1.8 | 4.7* | -11.6 | -2.4
